Experimental data as given in ChEMBL document CHEMBL1157704, “Potent activity against K562 cells by polyamide-seco-CBI conjugates targeting histone H4 genes” (Bioorg Med Chem, 2010).

How the values were obtained:
Assay type in all cases: functional
K562 [1] = test: Effect on HIST1H2AC gene expression in human K562 cells assessed as change in mRNA transcript expression at 10 nM after 48 hrs by DNA microarray analysis relative to control
Summary of the method: (§1)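 Transcripts were profiled on Affymetrix GeneChip Human Gene 1.0 ST arrays in K562 cells treated at 10 nM. Treated cells were collected at 6, 12, 24 and 48 h; untreated controls were collected at 48 h. Transcripts changed at least twofold versus control were scored.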

K562 [2] = test: Effect on RNU5F gene expression in human K562 cells assessed as change in mRNA transcript expression at 10 nM after 48 hrs by DNA microarray analysis relative to control
Summary of the method: (§2)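 K562 CML cells (b3a2 Bcr-Abl) in standard ATCC-recommended culture, exposed once to 10 nM conjugate and harvested at 48 h. Untreated controls were also collected at 48 h. Transcripts were profiled on Human Gene 1.0 ST whole-genome oligonucleotide arrays, and each treated level was expressed relative to the untreated control, with a cutoff of at least twofold change.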

K562 [3] = test: Effect on PLCB2 gene expression in human K562 cells assessed as change in mRNA transcript expression at 10 nM after 48 hrs by DNA microarray analysis relative to control; summary of the method: as §2
K562 [4] = test: Effect on HIST1H1E gene expression in human K562 cells assessed as change in mRNA transcript expression at 10 nM after 48 hrs by DNA microarray analysis relative to control; summary of the method: as §1
K562 [5] = test: Effect on LOC85389 gene expression in human K562 cells assessed as change in mRNA transcript expression at 10 nM after 48 hrs by DNA microarray analysis relative to control; summary of the method: as §2

Measured: fold change (FC)

CC(=O)Nc1cn(C)c(C(=O)Nc2cn(C)c(C(=O)NCCC(=O)Nc3cn(C)c(C(=O)NCCCC(=O)Nc4cc(C(=O)Nc5cn(C)c(C(=O)Nc6ccc7[nH]c(C(=O)N8CC(CCl)c9c8cc(O)c8ccccc98)cc7c6)n5)n(C)c4)n3)n2)n1 (stereo not given)
>=2: all assays above
